{"source": "ChEMBL document CHEMBL1140697", "about": "“Synthesis and evaluation in monkey of two sensitive 11C-labeled aryloxyanilide ligands for imaging brain peripheral benzodiazepine receptors in vivo” (J Med Chem, 2008)", "key": {"[1]": {"system": "Plasma", "experiment": "Biodistribution in rat plasma at 2.34 mCi, iv after 30 mins", "assay_type": "ADME, organism-based", "details": "in vivo, 0.5 h", "summary_of_the_method": "(§1)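 Rats received the ¹¹C-radioligand iv with varying carrier mass (µg/kg) and were sampled 30 min later. Plasma and brain homogenate were extracted into acetonitrile and analysed by reverse-phase radio-HPLC (C18; MeOH/H₂O/Et₃N, 1.5 mL/min), reporting % radioactivity as unchanged radioligand. Extraction recovery was recorded. Replicate HPLC analyses were run on one sample per rat.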"}, "[2]": {"experiment": "Stability in monkey whole blood >30 mins", "assay_type": "ADME, tissue-based, Macaca mulatta", "details": "rhesus monkey, read-out: Stability", "summary_of_the_method": "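The radioligand was incubated with monkey blood for >30 min. Radioactivity extracted from the plasma was analysed by radio-HPLC to give the percentage of unchanged radioligand, reported as mean ± SD.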"}, "[3]": {"system": "Rattus norvegicus", "experiment": "Biodistribution in rat urine at 2.34 mCi, iv after 30 mins", "assay_type": "ADME, organism-based", "details": "in vivo, 0.5 h"}, "[4]": {"biological_target": "Kappa-type opioid receptor (Homo sapiens, UniProt P41145)", "sequence (P41145 whole entry)": "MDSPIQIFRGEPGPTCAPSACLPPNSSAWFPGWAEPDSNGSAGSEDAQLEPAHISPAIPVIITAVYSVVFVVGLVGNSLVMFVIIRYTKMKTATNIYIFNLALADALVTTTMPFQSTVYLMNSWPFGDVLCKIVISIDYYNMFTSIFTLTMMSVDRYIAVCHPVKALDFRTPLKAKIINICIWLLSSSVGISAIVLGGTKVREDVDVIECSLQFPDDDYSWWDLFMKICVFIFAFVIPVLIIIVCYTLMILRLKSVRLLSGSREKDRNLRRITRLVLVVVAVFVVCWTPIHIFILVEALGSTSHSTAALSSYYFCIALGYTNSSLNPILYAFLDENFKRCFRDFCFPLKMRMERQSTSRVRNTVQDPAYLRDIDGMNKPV", "experiment": "Binding affinity to kappa opioid receptor"}, "[5]": {"experiment": "Lipophilicity, log D of the compound", "assay_type": "physicochemical", "details": "octanol/water", "summary_of_the_method": "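The ¹¹C-ligand (~300 µCi) in saline with 5% ethanol was mixed with sodium phosphate buffer (0.15 M, pH 7.4). Six 1 mL aliquots were each vortexed 1 min with buffer-pre-equilibrated n-octanol, centrifuged 1 min, and 200 µL of each phase was γ-counted. Aqueous counts were corrected by radio-HPLC for the unchanged fraction. LogD = log(cpm octanol/corrected cpm aqueous); mean ± SD of six determinations.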"}, "[6]": {"system": "Brain", "experiment": "Biodistribution in rat brain at 0.472 mCi, iv after 30 mins", "assay_type": "ADME, organism-based", "details": "in vivo, 0.5 h"}, "[7]": {"biological_target": "Translocator protein (Homo sapiens, UniProt P30536)", "sequence (P30536 whole entry)": "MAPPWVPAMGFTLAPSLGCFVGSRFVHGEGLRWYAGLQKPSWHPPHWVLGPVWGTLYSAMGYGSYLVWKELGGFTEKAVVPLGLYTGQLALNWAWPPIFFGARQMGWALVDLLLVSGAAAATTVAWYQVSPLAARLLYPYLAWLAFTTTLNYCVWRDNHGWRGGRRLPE", "experiment": "Binding affinity to PBR in human mitochondrial tissue"}, "[8]": {"system": "Plasma", "experiment": "Drug level in rhesus monkey plasma", "assay_type": "ADME, cell-free, Macaca mulatta"}, "[9]": {"system": "Plasma", "experiment": "Drug level in rhesus monkey plasma assessed as cell distribution", "assay_type": "ADME, cell-free, Macaca mulatta"}, "[10]": {"biological_target": "Translocator protein (Rattus norvegicus, UniProt P16257)", "sequence (P16257 whole entry, looked up)": "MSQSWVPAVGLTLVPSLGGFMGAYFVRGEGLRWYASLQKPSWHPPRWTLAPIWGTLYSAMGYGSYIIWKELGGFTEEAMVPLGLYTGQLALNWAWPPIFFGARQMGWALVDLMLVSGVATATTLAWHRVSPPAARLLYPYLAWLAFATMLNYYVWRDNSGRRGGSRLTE", "experiment": "Binding affinity to PBR in Sprague-Dawley rat mitochondrial tissue"}, "[11]": {"experiment": "Binding affinity to PBR in rhesus monkey mitochondrial tissue", "design": "species or system Macaca mulatta", "summary_of_the_method": "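Mitochondrial fractions (rat, rhesus monkey or human) were incubated with [³H]PK 11195 (0.38 nM final) and eight test-ligand concentrations for 2 h at 4 °C. Samples were filtered on PEI-presoaked GF/B filters, washed with ice-cold buffer and counted. Nonspecific binding was taken at the top inhibitor level (0.1–0.3 µM). Triplicate curves were run in two independent experiments. IC₅₀ was converted to K_i by Cheng–Prusoff, using K_D from homologous PK 11195 displacement.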"}, "[12]": {"biological_target": "GABA A receptor alpha-1/beta-1/gamma-2 (Homo sapiens, UniProt P14867+P18505+P18507)", "sequence (P14867 whole entry)": "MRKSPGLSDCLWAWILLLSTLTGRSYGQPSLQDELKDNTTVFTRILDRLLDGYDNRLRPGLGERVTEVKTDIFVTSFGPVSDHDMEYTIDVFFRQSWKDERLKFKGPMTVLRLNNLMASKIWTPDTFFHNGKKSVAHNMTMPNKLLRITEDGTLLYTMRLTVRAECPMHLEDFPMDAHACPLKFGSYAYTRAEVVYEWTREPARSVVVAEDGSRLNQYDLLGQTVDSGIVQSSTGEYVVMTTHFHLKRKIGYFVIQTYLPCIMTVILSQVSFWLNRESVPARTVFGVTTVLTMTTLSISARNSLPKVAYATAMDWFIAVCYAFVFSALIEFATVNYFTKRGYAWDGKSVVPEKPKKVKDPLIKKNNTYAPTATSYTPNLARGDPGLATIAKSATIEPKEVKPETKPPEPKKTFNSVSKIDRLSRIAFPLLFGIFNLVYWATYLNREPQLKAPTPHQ", "sequence (P18507 whole entry)": "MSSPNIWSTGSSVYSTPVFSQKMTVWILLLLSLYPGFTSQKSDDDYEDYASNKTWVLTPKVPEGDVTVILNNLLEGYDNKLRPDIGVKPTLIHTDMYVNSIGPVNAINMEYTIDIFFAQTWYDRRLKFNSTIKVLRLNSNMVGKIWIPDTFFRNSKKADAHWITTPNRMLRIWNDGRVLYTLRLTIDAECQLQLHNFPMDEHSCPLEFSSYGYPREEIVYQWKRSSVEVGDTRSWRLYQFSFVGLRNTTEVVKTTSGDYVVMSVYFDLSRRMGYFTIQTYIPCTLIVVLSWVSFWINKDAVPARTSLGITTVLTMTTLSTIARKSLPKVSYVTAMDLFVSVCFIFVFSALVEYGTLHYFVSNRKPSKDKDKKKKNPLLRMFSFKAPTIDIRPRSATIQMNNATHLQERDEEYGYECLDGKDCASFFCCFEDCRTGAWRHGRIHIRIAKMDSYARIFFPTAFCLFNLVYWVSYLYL", "sequence (P18505 whole entry)": "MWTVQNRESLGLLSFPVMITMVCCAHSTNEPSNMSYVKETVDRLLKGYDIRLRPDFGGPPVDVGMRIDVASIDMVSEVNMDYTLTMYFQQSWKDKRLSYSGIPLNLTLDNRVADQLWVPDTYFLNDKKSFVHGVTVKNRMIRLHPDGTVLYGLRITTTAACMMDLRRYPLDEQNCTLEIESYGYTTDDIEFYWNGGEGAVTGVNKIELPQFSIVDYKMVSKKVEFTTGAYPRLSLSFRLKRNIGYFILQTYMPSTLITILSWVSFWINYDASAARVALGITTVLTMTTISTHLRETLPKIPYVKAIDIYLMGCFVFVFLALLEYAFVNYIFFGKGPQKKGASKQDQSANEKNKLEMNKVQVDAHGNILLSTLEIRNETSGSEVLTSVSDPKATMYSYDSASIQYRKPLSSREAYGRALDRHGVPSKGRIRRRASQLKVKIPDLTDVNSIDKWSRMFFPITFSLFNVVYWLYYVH", "experiment": "Binding affinity to GABA alpha-1-beta-1-gamma-2 receptor", "assay_type": "protein-complex assay", "summary_of_the_method": "(§2)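 K_i values at central benzodiazepine (GABA_A) receptor subtypes were determined in radioligand binding assays within the NIMH PDSP screen.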"}, "[13]": {"experiment": "Biodistribution in rhesus monkey plasma free fraction of blood", "assay_type": "ADME, organism-based, Macaca mulatta"}, "[14]": {"biological_target": "GABA A receptor alpha-2/beta-2/gamma-2 (Homo sapiens, UniProt P18507+P47869+P47870)", "sequence (P47870 whole entry)": "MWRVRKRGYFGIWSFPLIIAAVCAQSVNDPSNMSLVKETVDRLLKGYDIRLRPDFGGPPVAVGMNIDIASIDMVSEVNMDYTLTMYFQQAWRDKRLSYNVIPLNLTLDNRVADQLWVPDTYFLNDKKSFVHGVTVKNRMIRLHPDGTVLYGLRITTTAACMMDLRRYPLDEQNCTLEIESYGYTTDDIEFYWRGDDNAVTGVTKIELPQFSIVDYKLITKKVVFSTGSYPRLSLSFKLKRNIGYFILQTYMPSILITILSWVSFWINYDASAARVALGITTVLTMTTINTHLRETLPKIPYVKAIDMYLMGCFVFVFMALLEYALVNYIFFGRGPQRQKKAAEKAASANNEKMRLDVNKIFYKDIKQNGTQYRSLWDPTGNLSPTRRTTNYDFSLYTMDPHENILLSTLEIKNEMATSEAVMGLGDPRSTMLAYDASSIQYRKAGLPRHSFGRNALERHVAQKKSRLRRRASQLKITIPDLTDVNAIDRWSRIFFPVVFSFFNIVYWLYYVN", "sequence (P18507 whole entry)": "as the sequence (P18507 whole entry) above", "sequence (P47869 whole entry)": "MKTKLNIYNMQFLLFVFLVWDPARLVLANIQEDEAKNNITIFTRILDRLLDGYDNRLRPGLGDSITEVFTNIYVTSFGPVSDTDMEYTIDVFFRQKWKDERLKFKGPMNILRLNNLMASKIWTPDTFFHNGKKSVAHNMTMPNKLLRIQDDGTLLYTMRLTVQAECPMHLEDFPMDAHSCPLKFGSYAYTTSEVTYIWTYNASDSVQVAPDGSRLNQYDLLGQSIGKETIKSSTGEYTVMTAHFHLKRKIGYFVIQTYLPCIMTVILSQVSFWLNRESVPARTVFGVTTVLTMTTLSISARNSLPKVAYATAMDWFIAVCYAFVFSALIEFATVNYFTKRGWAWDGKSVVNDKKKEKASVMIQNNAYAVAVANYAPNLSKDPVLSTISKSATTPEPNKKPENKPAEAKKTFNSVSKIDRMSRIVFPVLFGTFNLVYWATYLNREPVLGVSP", "experiment": "Binding affinity to GABA alpha-2-beta-2-gamma-2 receptor", "assay_type": "protein-complex assay", "summary_of_the_method": "as §2"}, "[15]": {"biological_target": "GABA A receptor alpha-5/beta-3/gamma-2 (Rattus norvegicus, UniProt P18508+P19969+P63079)", "sequence (P18508 whole entry)": "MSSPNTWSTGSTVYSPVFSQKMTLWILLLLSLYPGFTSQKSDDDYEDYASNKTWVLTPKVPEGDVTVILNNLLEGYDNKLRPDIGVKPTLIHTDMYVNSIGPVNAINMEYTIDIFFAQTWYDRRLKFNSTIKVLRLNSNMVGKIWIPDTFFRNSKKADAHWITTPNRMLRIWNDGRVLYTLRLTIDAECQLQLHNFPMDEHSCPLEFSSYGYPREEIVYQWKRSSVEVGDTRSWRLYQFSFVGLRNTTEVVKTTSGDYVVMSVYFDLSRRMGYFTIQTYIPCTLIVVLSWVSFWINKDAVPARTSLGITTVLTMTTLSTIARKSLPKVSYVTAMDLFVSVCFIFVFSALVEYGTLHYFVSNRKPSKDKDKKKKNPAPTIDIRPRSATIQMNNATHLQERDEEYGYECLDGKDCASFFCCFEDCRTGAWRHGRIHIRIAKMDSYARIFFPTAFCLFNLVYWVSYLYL", "sequence (P19969 whole entry)": "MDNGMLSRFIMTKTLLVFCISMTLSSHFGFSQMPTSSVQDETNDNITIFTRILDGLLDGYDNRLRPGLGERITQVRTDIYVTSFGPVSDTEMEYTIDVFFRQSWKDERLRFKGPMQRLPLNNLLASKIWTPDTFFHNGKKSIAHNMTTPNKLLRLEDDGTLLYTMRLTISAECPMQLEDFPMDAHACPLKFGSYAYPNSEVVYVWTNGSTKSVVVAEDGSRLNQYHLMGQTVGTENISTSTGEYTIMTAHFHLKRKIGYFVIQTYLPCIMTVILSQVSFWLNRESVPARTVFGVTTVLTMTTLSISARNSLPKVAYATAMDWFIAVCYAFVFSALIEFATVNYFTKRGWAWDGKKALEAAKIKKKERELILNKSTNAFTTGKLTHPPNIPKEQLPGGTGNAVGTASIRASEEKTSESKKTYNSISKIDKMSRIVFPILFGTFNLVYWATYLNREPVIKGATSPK", "sequence (P63079 whole entry)": "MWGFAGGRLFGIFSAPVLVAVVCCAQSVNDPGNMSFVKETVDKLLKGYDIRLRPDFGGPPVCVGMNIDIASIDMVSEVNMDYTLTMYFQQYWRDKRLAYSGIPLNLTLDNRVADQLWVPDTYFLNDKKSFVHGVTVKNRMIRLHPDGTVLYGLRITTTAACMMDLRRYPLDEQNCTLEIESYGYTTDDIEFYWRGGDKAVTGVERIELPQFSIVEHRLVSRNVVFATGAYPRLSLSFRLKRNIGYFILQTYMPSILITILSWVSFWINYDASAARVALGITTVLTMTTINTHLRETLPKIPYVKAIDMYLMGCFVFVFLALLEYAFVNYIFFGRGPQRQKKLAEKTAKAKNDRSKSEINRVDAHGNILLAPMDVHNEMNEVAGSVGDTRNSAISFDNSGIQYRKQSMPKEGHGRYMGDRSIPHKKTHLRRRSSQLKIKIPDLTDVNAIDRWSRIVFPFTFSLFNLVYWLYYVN", "experiment": "Binding affinity to GABA alpha-5-beta-2-gamma-2 receptor", "assay_type": "protein-complex assay, Homo sapiens", "summary_of_the_method": "as §2"}, "[16]": {"experiment": "Stability in sodium phosphate buffer at pH 7.4 after 2.5 hrs", "assay_type": "physicochemical", "details": "read-out: Stability", "summary_of_the_method": "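Radioligand stored in 0.15 M sodium phosphate buffer, pH 7.4, for 2.5 h; radiochemical stability measured by radio-HPLC as percent of radioactivity remaining as unchanged radioligand; n = 4.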"}, "[17]": {"biological_target": "GABA A receptor alpha-6/beta-2/gamma-2 (Homo sapiens, UniProt P18507+P47870+Q16445)", "experiment": "Binding affinity to GABA alpha-6-beta-2-gamma-2 receptor", "assay_type": "protein-complex assay", "summary_of_the_method": "as §2"}, "[18]": {"system": "Plasma", "experiment": "Biodistribution in rat plasma at 0.472 mCi, iv after 30 mins", "assay_type": "ADME, organism-based", "details": "in vivo, 0.5 h", "summary_of_the_method": "as §1"}, "[19]": {"experiment": "Stability in Sprague-Dawley rat brain after 2 hrs", "assay_type": "ADME, tissue-based", "details": "read-out: Stability", "summary_of_the_method": "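The radioligand was incubated with rat brain homogenate in saline for 2 h at 37 °C. The percentage of unchanged radioligand was then determined by radio-HPLC.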"}}}
{"smiles": "CC(=O)N(Cc1ccccc1O[11CH3])c1cnccc1Oc1ccccc1", "values": [{"measurement": "Drug uptake", "setting": "[1]", "value": 2.4, "unit": "%"}, {"measurement": "remaining at 0.5 h", "setting": "[2]", "value": 95.8, "unit": "%"}, {"measurement": "Drug uptake", "setting": "[3]", "value": 0.39, "unit": "%"}, {"measurement": "Ki", "setting": "[4]", "value": 2200, "unit": "nM"}, {"measurement": "logD", "setting": "[5]", "value": 3.01}, {"measurement": "Drug uptake", "setting": "[6]", "value": 97.6, "unit": "%"}, {"measurement": "Ki", "setting": "[7]", "value": 2.47, "unit": "nM"}, {"measurement": "Drug uptake", "setting": "[8]", "value": 33.2, "unit": "%"}, {"measurement": "Drug uptake", "setting": "[9]", "value": 66.8, "unit": "%"}, {"measurement": "Ki", "setting": "[10]", "value": 0.68, "unit": "nM"}, {"measurement": "Ki", "setting": "[11]", "value": 0.944, "unit": "nM"}, {"measurement": "Ki", "setting": "[12]", "value": "> 10", "unit": "µM"}, {"measurement": "fraction unbound", "setting": "[13]", "value": 0.056}, {"measurement": "Ki", "setting": "[14]", "value": "> 10", "unit": "µM"}, {"measurement": "Ki", "setting": "[15]", "value": "> 10", "unit": "µM"}, {"measurement": "remaining at 2.5 h", "setting": "[16]", "value": 99, "unit": "%"}, {"measurement": "Ki", "setting": "[17]", "value": "> 10", "unit": "µM"}, {"measurement": "Drug uptake", "setting": "[18]", "value": 4.2, "unit": "%"}, {"measurement": "remaining at 2 h", "setting": "[19]", "value": 99.8, "unit": "%"}]}
{"smiles": "CC[C@H](C)N([11CH3])C(=O)c1cc2ccccc2c(-c2ccccc2Cl)n1", "values": [{"measurement": "logD", "setting": "[5]", "value": 3.97}, {"measurement": "Ki", "setting": "[11]", "value": 4.35, "unit": "nM"}]}
{"smiles": "COc1ccc(O[11CH3])c(CN(C(C)=O)c2cc(F)ccc2Oc2ccccc2)c1", "values": [{"measurement": "Ki", "setting": "[7]", "value": 0.242, "unit": "nM"}, {"measurement": "Ki", "setting": "[10]", "value": 0.0726, "unit": "nM"}, {"measurement": "Ki", "setting": "[11]", "value": 0.23, "unit": "nM"}]}
